Where “and” joins values, the source holds several entries; their conditions need not be identical. Equal values may be shown once.
Experiments:
[1] = system: Mus musculus; test: Behavioral time in mouse face to face assay at 0 umol/kg administered; assay type: functional
Method in brief: (§1)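 Male CF-1 mice (Charles River, 19-29 g), 8 pairs per dose, dosed sc, ip or orally in 0.25% methylcellulose or 0.1% citric acid; 30 min absorption housed with familiar partner. Pairs from different home cages placed in small litter-floored cage; face-to-face interaction duration scored visually for 3 min. Wilcoxon rank sum (two-tailed) vs daily control, p < 0.05.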

[2] = system: Mus musculus; test: Behavioral time in mouse face to face assay at 0.3 umol/kg administered; assay type: functional; method in brief: as §1
[3] = system: Mus musculus; test: Behavioral time in mouse isolation-induced aggression assay 0 umol/kg administered peritoneally; assay type: functional; settings: in the assay text read “administered orally” for “administered peritoneally”
Method in brief: (§2)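 Male CF-1 mice. Residents were isolated singly for at least 1 month; group-housed intruders were kept 4-6/cage. Mice weighed 28-30 g at first test. Residents got drug ip or orally in 0.25% methylcellulose or 0.1% citric acid 30 min before an untreated intruder was introduced. Latency to fighting was recorded, capped at 600 s. Dosing was blind, 6/group (vehicle n = 12), Wilcoxon rank sum.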

[4] = system: Mus musculus; test: Behavioral time in mouse face to face assay at 3.2 umol/kg administered; assay type: functional; method in brief: as §1
[5] = system: Mus musculus; test: Behavioral time in mouse isolation-induced aggression assay 32 umol/kg administered peritoneally; assay type: functional; settings: in the assay text read “administered orally” for “administered peritoneally”; method in brief: as §2
[6] = system: Mus musculus; test: Behavioral time in mouse face to face assay at 32 umol/kg administered; assay type: functional; method in brief: as §1
[7] = system: Mus musculus; test: (§3) Behavioral time in mouse isolation-induced aggression assay at 0 umol/kg administered intraperitoneally; assay type: functional
Method in brief: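 Isolated male CF-1 resident mice, housed singly ≥1 month and weighing 28-30 g at testing, were dosed ip or orally in 0.25% methylcellulose or 0.1% citric acid. Dosing was blind, 6 per group (n=12 vehicle). After 30 min an untreated group-housed intruder was introduced. Latency to fighting was recorded, capped at 600 s. Residents rested ≥3 days before reuse. Wilcoxon rank sum.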

[8] = system: Mus musculus; test: Tested in vivo for the effective dose administered orally in mouse hypothermia assay; assay type: functional; settings: po
Method in brief: (§4)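 Charles River CF-1 mice (18-22 g, 4 per dose), housed individually 20 min before testing. Rectal temperature taken before dosing and 20 min after (sc 0.1 mL; oral 0.2 mL by gavage needle). A drop of ≥2 °F counted as positive. Doses started at 30 mg/kg and fell by half-log until 0/4 responded.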

[9] = system: Mus musculus; test: Behavioral time in mouse face to face assay at 3.3 umol/kg administered perorally (*P<0.05); assay type: functional; method in brief: as §1
[10] = system: Mus musculus; test: Behavioral time in mouse isolation-induced aggression assay at 10 umol/kg administered intraperitoneally (*P<0.05); assay type: functional; method in brief: as §2
[11] = system: Mus musculus; test: Behavioral time in mouse isolation-induced aggression assay at 0 umol/kg administered perorally (*P<0.05); assay type: functional; method in brief: as §2
[12] = system: Mus musculus; test: Behavioral time in mouse isolation-induced aggression assay at 10 umol/kg administered perorally (*P<0.05); assay type: functional; method in brief: as §2
[13] = system: Mus musculus; test: Tested in vivo for the maximum temperature decrease in mouse hypothermia assay.; assay type: functional
Method in brief: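 CF-1 mice (18-22 g, 4 per dose), dosed sc or orally. Rectal temperature measured before dosing and 20 min after. The mean maximum temperature drop (°F) at 20 min after any dose is recorded as an efficacy index.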

[14] = system: Mus musculus; test: Behavioral time in mouse face to face assay at 33 umol/kg administered perorally (*P<0.05); assay type: functional; method in brief: as §1
[15] = system: Mus musculus; test: Behavioral time in mouse face to face assay at 0.3 umol/kg administered perorally (*P<0.05); assay type: functional; method in brief: as §1
[16] = system: Mus musculus; test: In vivo effective dose administered subcutaneously in mouse hypothermia assay.; assay type: functional; settings: sc; method in brief: as §4
[17] = system: Mus musculus; test: Behavioral time in mouse face to face assay at 0.03 umol/kg administered perorally; assay type: functional; method in brief: as §1
[18] = system: Mus musculus; test: Behavioral time in mouse isolation-induced aggression assay at 33 umol/kg administered perorally (*P<0.05); assay type: functional; method in brief: as §2
[19] = system: Mus musculus; test: Behavioral time in mouse face to face assay at 0 umol/kg administered perorally; assay type: functional; method in brief: as §1
[20] = system: Felis catus; test: Dose on arterial blood pressure (BP) in anesthetized cat; assay type: functional
Method in brief: (§5)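 Adult cats (2.5-4.0 kg) anesthetized with ketamine 11 mg/kg im, then chloralose 80 mg/kg iv. Femoral artery cannulated for blood pressure, femoral vein for drug. Ventilated, paralyzed with gallamine 4 mg/kg iv, rectal temperature held at 37-38 °C. Cumulative iv doses given at 20-min intervals. Maximum decrease reported following a 1 mg/kg iv dose.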

[21] = species: Felis catus; test: Maximum decrease observed; assay type: functional; set-up: unit not given here
[22] = system: Mus musculus; test: Behavioral time in mouse face to face assay at 36 umol/kg administered subcutaneously; assay type: functional; method in brief: as §1
[23] = system: Mus musculus; test: Behavioral time in mouse face to face assay at 0.4 umol/kg administered subcutaneously; assay type: functional; method in brief: as §1
[24] = species: Felis catus; test: Dose at which the SND has been reduced to 50% of the pretreatment value; assay type: functional
Method in brief: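 Adult cats (2.5-4.0 kg), ketamine 11 mg/kg im then chloralose 80 mg/kg iv, ventilated, gallamine-paralyzed, rectal temperature 37-38 °C. Sympathetic nerve discharge quantified by cumulative integration. Cumulative iv doses were given at 20-min intervals. Value is the dose reducing discharge to 50% of pretreatment.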

[25] = system: Felis catus; test: Maximum decrease on arterial blood pressure at 1 mg/kg; assay type: functional; method in brief: as §5
[26] = system: Mus musculus; test: Behavioral time in mouse face to face assay at 3.5 umol/kg administered subcutaneously; assay type: functional; method in brief: as §1
[27] = system: Mus musculus; test: Behavioral time in mouse face to face assay at 0 umol/kg administered subcutaneously; assay type: functional; method in brief: as §1
[28] = system: Rattus norvegicus; test: Effect on the synthesis rate of dopamine (DOPA) accumulation at the dose of 3.5 uM/kg in the rat ventral limbic brain region; assay type: functional, Limbic system
Method in brief: (§6)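 Male Sprague-Dawley rats dosed sc with drug or vehicle at time zero. NSD 1015 (100 mg/kg ip) given 15 min later to block aromatic decarboxylase. Brain DOPA and 5-HTP measured by electrochemical detection with peak integration. Expressed as percent change from NSD 1015 plus saline controls. Control and test groups N = 6 each, compared by unpaired t test.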

[29] = system: Rattus norvegicus; test: Effect on the synthesis rate of 5 HTP accumulation at the dose of 3.5 umol/kg in the rat ventral limbic brain region; assay type: functional, Limbic system; method in brief: as §6
[30] = system: Mus musculus; test: Behavioral time in mouse face to face assay at 35 umol/kg administered perorally; assay type: functional; method in brief: as §1
[31] = system: Mus musculus; test: as §3; assay type: functional; method in brief: as §2; remark: listed apart in the source
[32] = system: Mus musculus; test: Behavioral time in mouse isolation-induced aggression assay at 11 umol/kg administered perorally; assay type: functional; method in brief: as §2
[33] = system: Mus musculus; test: Behavioral time in mouse face to face assay at 3.5 umol/kg administered perorally; assay type: functional; method in brief: as §1
[34] = system: Mus musculus; test: Behavioral time in mouse face to face assay at 11 umol/kg administered perorally; assay type: functional; method in brief: as §1
[35] = system: Mus musculus; test: Behavioral time in mouse isolation-induced aggression assay at 11 umol/kg administered intraperitoneally (*P<0.05); assay type: functional; method in brief: as §2
[36] = system: Mus musculus; test: Behavioral time in mouse isolation-induced aggression assay at 3.5 umol/kg administered intraperitoneally (*P<0.05); assay type: functional; method in brief: as §2
[37] = system: Mus musculus; test: Behavioral time in mouse isolation-induced aggression assay at 35 umol/kg administered perorally (*P<0.05); assay type: functional; method in brief: as §2
[38] = system: Mus musculus; test: Behavioral time in mouse isolation-induced aggression assay at 3.5 umol/kg administered perorally; assay type: functional; method in brief: as §2
[39] = system: Mus musculus; test: Behavioral time in mouse isolation-induced aggression assay at 0 umol/kg administered perorally; assay type: functional; method in brief: as §2
[40] = system: Rattus norvegicus; test: Effect on the synthesis rate of dopamine (DOPA) accumulation at the dose of 9.7 umol/kg in the rat ventral limbic brain region; assay type: functional, Limbic system; method in brief: as §6
[41] = system: Rattus norvegicus; test: Effect on the synthesis rate of 5 HTP accumulation at the dose of 9.7 uM/kg in the rat ventral limbic brain region; assay type: functional, Limbic system; method in brief: as §6
[42] = system: Felis catus; test: Maximum decrease observed following 1 mg/kg dose; assay type: functional
[43] = system: Rattus norvegicus; test: Effect on the synthesis rate of dopamine (DOPA) accumulation at 3.4 umol/kg in the rat ventral limbic brain region; assay type: functional, Limbic system; method in brief: as §6
[44] = system: Mus musculus; test: Behavioral time in mouse face to face assay at 0 umol/kg administered intraperitoneally; assay type: functional; method in brief: as §1
[45] = system: Rattus norvegicus; test: Effect on the synthesis rate of 5 HTP accumulation at 3.4 umol/kg in the rat ventral limbic brain region; assay type: functional, Limbic system; method in brief: as §6
[46] = system: Rattus norvegicus; test: Effect on the synthesis rate of dopamine (DOPA) accumulation at the dose of 68 umol/kg in the rat ventral limbic brain region; assay type: functional, Limbic system; method in brief: as §6
[47] = system: Rattus norvegicus; test: Effect on the synthesis rate of 5 HTP accumulation at 68 umol/kg in the rat ventral limbic brain region; assay type: functional, Limbic system; method in brief: as §6
[48] = system: Rattus norvegicus; test: Effect on the synthesis rate of dopamine (DOPA) accumulation at the dose of 10 umol/kg in the rat ventral limbic brain region; assay type: functional, Limbic system; method in brief: as §6
[49] = system: Rattus norvegicus; test: Effect on the synthesis rate of 5 HTP accumulation at the dose of 10 umol/kg in the rat ventral limbic brain region; assay type: functional, Limbic system; method in brief: as §6

## C=CCN[C@@H]1CCc2cccc(OC)c2[C@@H]1C(=O)OC
[1]
  Time: 0.7 s
[2]
  Time: 1 s
[3]
  Time: 56 s
[4]
  Time: 1.1 s
[5]
  Time: 120 s
[6]
  Time: 0.8 s

## CCCN(C)[C@@H]1CCc2cccc(OC)c2[C@@H]1CO
[7]
  Time: 6 s
[8]
  ED50: 32 µmol/kg
[9]
  Time: 1.7 s
[10]
  Time: 329 s
[11]
  Time: 43 s
[12]
  Time: 125 s
[13]
  TMP.decrease: 9.1 degrees F and 5 degrees F
[14]
  Time: 2.1 s
[15]
  Time: 2 s
[16]
  ED50: 5.7 µmol/kg
[17]
  Time: 1.7 s
[18]
  Time: 269 s
[19]
  Time: 1.1 s

## C=CC[C@H]1c2c(O)cccc2CC[C@H]1NCCC
[20]
  BP: 77%
[8]
  ED50: 61 µmol/kg
[21]
  Max decrease: 10
[22]
  Time: 3.8 s
[23]
  Time: 2.9 s
[24]
  ED50: 0.09 µmol/kg
[25]
  Max decrease: 55
[13]
  TMP.decrease: 9.5 degrees F and 6.9 degrees F
[26]
  Time: 3.9 s
[27]
  Time: 2.8 s
[16]
  ED50: 1.1 µmol/kg
[28]
  Change: 14%
[29]
  Change: -53%

## CCCN[C@@H]1CCc2cccc(O)c2[C@@H]1CCC
[8]
  ED50: 46 µmol/kg
[30]
  Time: 1.1 s
[31]
  Time: 8 s
[32]
  Time: 146 s
[33]
  Time: 1.1 s
[13]
  TMP.decrease: 10.4 degrees F and 7.5 degrees F
[34]
  Time: 1.3 s
[35]
  Time: 125 s
[36]
  Time: 97 s
[16]
  ED50: 6.1 µmol/kg
[37]
  Time: 54 s
[38]
  Time: 28 s
[39]
  Time: 11 s
[19]
  Time: 1.1 s

## CCCN[C@@H]1CCc2cccc(OC)c2[C@@H]1CC1CC1
[40]
  Change: 5%
[13]
  TMP.decrease: 7.4 degrees F
[41]
  Change: -25.8%
[16]
  ED50: 31 µmol/kg

## C=CC[C@@H]1c2c(cccc2OC)CC[C@H]1NCCC (relative stereo)
[20]
  BP: 71%
[8]
  ED50: 59 µmol/kg
[42]
  Max decrease: 66
[21]
  Max decrease: 16
[43]
  Change: -4.3%
[24]
  ED50: 1.35 µmol/kg
[13]
  TMP.decrease: 10.2 degrees F and 5.8 degrees F
[44]
  Time: 0.4 s
[45]
  Change: -6.9%
[46]
  Change: 8.1%
[16]
  ED50: 14 µmol/kg
[47]
  Change: -16%

## C=CC[C@@H]1c2cccc(OC)c2CC[C@H]1NCCC (relative stereo)
[48]
  Change: -15%
[49]
  Change: 2.7%

Source: ChEMBL document CHEMBL1126613, “Centrally acting serotonergic agents. Synthesis and structure-activity relationships of C-1- or C-3-substituted derivatives of 8-hydroxy-2-(di-n-propylamino)tetralin” (J Med Chem, 1993)
